Assay results reported in ChEMBL document CHEMBL1133569, “A potent, long-acting, orally active (2R)-2-[(1R)-3, 3-difluorocyclopentyl]-2-hydroxy-2-phenylacetamide: novel muscarinic M(3) receptor antagonist with high selectivity for M(3) over M(2) receptors” (J Med Chem, 2000).

Columns and labels:
[1] = target: T1, Muscarinic acetylcholine receptor M3 (Homo sapiens, UniProt P20309); experiment: Inhibition of [3H]NMS binding to human muscarinic acetylcholine receptor M3 expressed in CHO cells; assay type: cell-based
T1 sequence (P20309 whole entry): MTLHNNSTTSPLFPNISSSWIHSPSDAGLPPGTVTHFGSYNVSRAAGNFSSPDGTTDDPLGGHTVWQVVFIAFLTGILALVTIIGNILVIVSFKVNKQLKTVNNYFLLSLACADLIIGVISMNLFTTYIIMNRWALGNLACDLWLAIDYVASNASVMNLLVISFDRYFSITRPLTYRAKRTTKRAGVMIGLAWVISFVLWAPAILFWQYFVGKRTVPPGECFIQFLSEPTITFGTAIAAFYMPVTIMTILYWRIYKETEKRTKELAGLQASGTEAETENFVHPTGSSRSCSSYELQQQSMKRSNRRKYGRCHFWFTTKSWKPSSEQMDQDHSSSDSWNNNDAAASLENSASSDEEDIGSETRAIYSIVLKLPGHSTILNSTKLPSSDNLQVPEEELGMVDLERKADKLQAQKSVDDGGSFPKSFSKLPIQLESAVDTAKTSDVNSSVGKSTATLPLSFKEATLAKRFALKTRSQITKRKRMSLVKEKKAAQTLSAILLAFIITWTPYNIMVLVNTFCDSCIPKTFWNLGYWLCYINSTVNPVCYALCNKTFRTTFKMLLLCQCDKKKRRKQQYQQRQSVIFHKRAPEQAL
Procedure, shortened: (§1)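 Competition binding against [3H]-NMS on membranes from CHO cells expressing cloned human m2 or m3 receptors. Affinity is taken from inhibition of specific binding, as the mean of two or more independent assays.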

[2] = target: T2, Muscarinic acetylcholine receptor M2 (Homo sapiens, UniProt P08172); experiment: Inhibition of [3H]NMS binding to human muscarinic acetylcholine receptor M2 expressed in CHO cells; assay type: cell-based; procedure, shortened: as §1
T2 sequence (P08172 whole entry): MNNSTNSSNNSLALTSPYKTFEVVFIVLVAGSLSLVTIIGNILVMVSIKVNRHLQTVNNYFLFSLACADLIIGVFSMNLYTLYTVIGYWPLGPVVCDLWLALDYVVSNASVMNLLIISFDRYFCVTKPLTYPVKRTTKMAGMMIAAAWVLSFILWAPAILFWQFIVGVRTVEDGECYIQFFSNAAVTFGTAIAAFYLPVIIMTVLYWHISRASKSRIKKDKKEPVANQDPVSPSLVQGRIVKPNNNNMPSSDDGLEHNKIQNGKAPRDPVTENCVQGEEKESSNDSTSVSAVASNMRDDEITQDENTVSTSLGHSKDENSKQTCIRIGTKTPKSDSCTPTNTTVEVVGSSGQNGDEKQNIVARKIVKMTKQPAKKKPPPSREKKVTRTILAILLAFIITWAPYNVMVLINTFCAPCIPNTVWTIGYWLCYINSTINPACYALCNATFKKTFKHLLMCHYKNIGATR

[3] = target: T1, Muscarinic acetylcholine receptor M3; experiment: Ability to inhibit binding of [3H]NMS was determined by receptor binding assay using membranes from chinese hamster ovary (CHO) cells expressing cloned Muscarinic acetylcholine receptor M3; assay type: cell membranes
Procedure, shortened: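 Radioligand displacement of [3H]-NMS specific binding on membranes prepared from CHO cells transfected with cloned human m3 receptor. Affinity was derived from inhibition of specific binding. Each value is the mean of two or more independent assays.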

Homo sapiens [4] = organism: Homo sapiens; experiment: In vitro metabolic stability in human hepatic microsomes (1 mg protein/mL), expressed as the percent remaining after 30 min of incubation at […].; assay type: functional; settings: Liver, 37 °C
Procedure, shortened: (§2)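 Test compound at 10 µM incubated 30 min at 37 °C with dog or human hepatic microsomes (1 mg protein/mL). Read-out is percent of parent remaining. More than 2 determinations.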

Canis familiaris [5] = organism: Canis familiaris; experiment: In vitro metabolic stability in dog hepatic microsomes (1 mg protein/mL), expressed as the percent remaining after 30 min of incubation at […].; assay type: functional; settings: Canis lupus familiaris, Liver, 37 °C; procedure, shortened: as §2
Homo sapiens [6] = organism: Homo sapiens; experiment: In vitro metabolic stability in human hepatic microsomes (1 mg protein/mL) was reported as the percent remaining after 30 min of incubation […]; assay type: functional; settings: Liver; procedure, shortened: as §2
Canis familiaris [7] = experiment: Metacholine provocation test was conducted 4 hr after oral administration (1 mg/kg) in anesthetized dogs. The bronchodilatory activity is expressed as shifts; assay type: functional, Canis lupus familiaris

SMILES	Ki [1]	Ki [2]	Ki [3]	Metabolic stability (Homo sapiens [4])	Metabolic stability (Canis familiaris [5])	Metabolic stability (Homo sapiens [6])	Activity (Canis familiaris [7])
Cc1cccc(CN2CCC(NC(=O)C(O)(c3ccccc3)C3CCCC3)CC2)n1 (centres undefined)	11 nM	2400 nM					
O=C(NC1CCN(CC2CCCCCC2)CC1)[C@](O)(c1ccccc1)[C@@H]1CCC(F)(F)C1		17000 nM	28 nM				
CC(C)=CCCN1CCC(NC(=O)[C@](O)(c2ccccc2)[C@H]2CCC(F)(F)C2)CC1	16 nM	1400 nM		75%	77%		
O=C(NC1CCN(Cc2ccccn2)CC1)[C@](O)(c1ccccc1)[C@@H]1CCC(F)(F)C1	13 nM	2400 nM		60%	45%		
O=C(NC1CCN(Cc2cccc(F)c2)CC1)[C@](O)(c1ccccc1)[C@@H]1CCC(F)(F)C1	3.1 nM	480 nM			23%	52%	
O=C(NC1CCN(Cc2cccnc2)CC1)C(O)(c1ccccc1)C1CCCC1 (centres undefined)	100 nM	4600 nM					
CC(C)=CCCN1CCC(NC(=O)[C@](O)(c2ccccc2)[C@H]2CC[C@@H](F)C2)CC1	11 nM	2300 nM		75%	64%		
O=C(NC1CCN(CC2CCCCCCC2)CC1)C(O)(c1ccccc1)C1CCCC1 (centres undefined)	93 nM	9400 nM					
COc1cccc(CN2CCC(NC(=O)C(O)(c3ccccc3)C3CCCC3)CC2)c1 (centres undefined)	5.9 nM	270 nM					
O=C(NC1CCN(CC2CCCCC2)CC1)[C@](O)(c1ccccc1)[C@@H]1CCC(F)(F)C1	18 nM	21000 nM		86%	70%		2.3
Cc1cccc(CN2CCC(NC(=O)[C@](O)(c3ccccc3)[C@@H]3CCC(F)(F)C3)CC2)c1		310 nM	2 nM	55%	32%		25
Nc1cccc(CN2CCC(NC(=O)[C@](O)(c3ccccc3)[C@@H]3CCC(F)(F)C3)CC2)c1	6.9 nM	330 nM		90%	88%		
O=C(NC1CCN(CC2CCCC2)CC1)C(O)(c1ccccc1)C1CCCC1 (centres undefined)	270 nM	14000 nM					
Cc1cccc(CN2CCC(NC(=O)[C@](O)(c3ccccc3)[C@@H]3CCC(F)(F)C3)CC2)n1				52%	24%		
Nc1cccc(CN2CCC(NC(=O)[C@](O)(c3ccccc3)[C@@H]3CCC(F)(F)C3)CC2)n1	2.8 nM	530 nM		80%	84%		>64
Cc1ccc(CN2CCC(NC(=O)C(O)(c3ccccc3)C3CCCC3)CC2)cc1 (centres undefined)	6.4 nM	22 nM					
O=C(NC1CCN(CC2CCCCC2)CC1)C(O)(c1ccccc1)C1CCCC1 (centres undefined)	17 nM	3300 nM					
CC(C)=CCCN1CCC(NC(=O)[C@](O)(c2ccccc2)[C@H]2CC[C@H](O)C2)CC1	18 nM	2300 nM		76%	75%		2.9
O=C(NC1CCN(Cc2ccncc2)CC1)C(O)(c1ccccc1)C1CCCC1 (centres undefined)	190 nM	6400 nM					
COc1cccc(CN2CCC(NC(=O)[C@](O)(c3ccccc3)[C@@H]3CCC(F)(F)C3)CC2)c1				46%	53%		

SMILES	Ki [1]	Ki [2]	Ki [3]	Metabolic stability (Homo sapiens [4])	Metabolic stability (Canis familiaris [5])	Metabolic stability (Homo sapiens [6])	Activity (Canis familiaris [7])
CC(C)=CCCN1CCC(NC(=O)[C@](O)(c2ccccc2)[C@H]2CC[C@H](F)C2)CC1	19 nM	1300 nM		66%	60%		
O=C(NC1CCN(Cc2ccccc2)CC1)[C@](O)(c1ccccc1)[C@@H]1CCC(F)(F)C1	3.8 nM	260 nM		47%	45%		
Cc1cc(CN2CCC(NC(=O)C(O)(c3ccccc3)C3CCCC3)CC2)cs1 (centres undefined)	3.5 nM	24 nM					
Cc1ccccc1CN1CCC(NC(=O)C(O)(c2ccccc2)C2CCCC2)CC1 (centres undefined)	220 nM	37000 nM					
CC(C)=CCCN1CCC(NC(=O)[C@](O)(c2ccccc2)C2CCCC2)CC1		490 nM		54%	31%		5.2
O=C(NC1CCN(Cc2ccoc2)CC1)C(O)(c1ccccc1)C1CCCC1 (centres undefined)	50 nM	1800 nM					
NCc1cccc(CN2CCC(NC(=O)[C@](O)(c3ccccc3)[C@@H]3CCC(F)(F)C3)CC2)c1	21 nM	3400 nM		80%	77%		
O=C(NC1CCN(Cc2ccccn2)CC1)C(O)(c1ccccc1)C1CCCC1 (centres undefined)	14 nM	320 nM					
CC(C)=CCCN1CCC(NC(=O)[C@](O)(c2ccccc2)[C@@H]2CCC(F)(F)C2)CC1	6.2 nM	2000 nM		68%	70%		4.2
O=C(NC1CCN(Cc2ccsc2)CC1)C(O)(c1ccccc1)C1CCCC1 (centres undefined)	3.6 nM	79 nM					
Nc1ccc(CN2CCC(NC(=O)[C@](O)(c3ccccc3)[C@@H]3CCC(F)(F)C3)CC2)nc1	15 nM	930 nM					
Cc1cccc(CN2CCC(NC(=O)C(O)(c3ccccc3)C3CCCC3)CC2)c1 (centres undefined)	2.3 nM	70 nM					
O=C(NC1CCN(Cc2ccsc2)CC1)[C@](O)(c1ccccc1)[C@@H]1CCC(F)(F)C1				35%	37%		
O=C(NC1CCN(Cc2cccc(CO)c2)CC1)[C@](O)(c1ccccc1)[C@@H]1CCC(F)(F)C1		6900 nM		34%	73%		3.1
O=C(NC1CCN(Cc2ccccc2)CC1)C(O)(c1ccccc1)C1CCCC1 (centres undefined)		30 nM					
Nc1ccc(CN2CCC(NC(=O)[C@](O)(c3ccccc3)[C@@H]3CCC(F)(F)C3)CC2)cc1F	6.1 nM	310 nM		78%	78%		
Nc1ccc(CN2CCC(NC(=O)[C@](O)(c3ccccc3)[C@@H]3CCC(F)(F)C3)CC2)cc1	7.8 nM	220 nM		88%	89%		43
O=C(NC1CCN(Cc2cccc(O)c2)CC1)[C@](O)(c1ccccc1)[C@@H]1CCC(F)(F)C1	5.4 nM	37 nM		56%	73%		
O=C(NC1CCN(CC2CCCCCC2)CC1)C(O)(c1ccccc1)C1CCCC1 (centres undefined)	12 nM	3100 nM					
